APJ ag – APJ receptor agonism | P35414 | CHO-K1 APJ PathHunter beta-arrestin, luminescence; 0% DMSO wells, 100% apelin | activation, % at 20 µM | actives 0.11% (n = 330,000) | AID 2520;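 active = activation more than six SD over the plate average, tested at 20 µM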;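 also: 0% = DMSO alone and 100% = apelin-13 at 10 nM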
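Material: CHO-K1 APJ beta-arrestin complementation cell line; Input: cell density 1000 per well; Incubation: compound stimulation 90 min at 25 °C, detection 60 min; Signal: luminescence from split beta-galactosidase complementation, Galacton Star/Emerald II substrate; Controls: DMSO-only wells as negative, 10 nM Apelin-13 as positive control.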
APJ antagonist – antagonists of human APJ apelin receptor | P35414 | CHO-K1 APJ beta-arrestin complementation, luminescence | inhibition, % at 20 µM | actives 0.32% (n = 330,000) | AID 2521;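 active = inhibition above about 40% at 20 µM, limit read from the data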;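 also: cells challenged with 10 nM apelin-13 agonist together with compound; plate controls were apelin-13 plus DMSO wells for no effect and DMSO wells lacking apelin-13 for full effect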
CXCR6 inh – CXCR6 (human) receptor inhibition; AID 602244; actives 0.36% (n = 360,000); O00574; inhibition, % at 20 µM; CHO-K1 PathHunter CXCR6 beta-arrestin, luminescence; in the data active = inhibition above about 34%, passing the limit was not always enough;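 also: antagonist mode with CXCL16 agonist at 10 nM final; 0% = 10 nM CXCL16 with DMSO and 100% = unstimulated wells without agonist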
CCR6 antagonist – CCR6 (human) receptor antagonism. P51684. actives 0.49% (n = 340,000). inhibition, % at 20 µM. CHO-K1 CCR6 PathHunter beta-arrestin, luminescence, CCL20-stimulated. AID 493098;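 active = compounds whose inhibition of the agonist-driven luminescence signal at 20 µM reaches about 50%, limit read from the data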;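 also: cells stimulated with CCL20 at 14 nM final; plate controls were DMSO with CCL20 for no effect and DMSO without agonist for full effect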
Target sequence (P51684 whole entry, looked up): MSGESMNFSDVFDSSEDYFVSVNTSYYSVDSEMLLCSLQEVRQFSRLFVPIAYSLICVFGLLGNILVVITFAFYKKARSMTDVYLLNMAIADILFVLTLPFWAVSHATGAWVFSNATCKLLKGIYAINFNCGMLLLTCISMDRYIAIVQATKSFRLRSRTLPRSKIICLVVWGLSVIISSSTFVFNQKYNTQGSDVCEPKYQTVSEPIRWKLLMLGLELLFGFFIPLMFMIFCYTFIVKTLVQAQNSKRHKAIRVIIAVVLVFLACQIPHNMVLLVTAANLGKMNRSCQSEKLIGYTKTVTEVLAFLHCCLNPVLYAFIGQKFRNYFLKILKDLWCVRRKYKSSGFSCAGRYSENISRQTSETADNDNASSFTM
EBI2 antag – EBI2 (human) antagonism; EBI2 beta-arrestin recruitment, luminescence, 7a,25-OHC stimulated; inhibition, % at 5 µM; actives 0.81% (n = 360,000); AID 651636; in the data active = inhibition above about 38%;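 also: enzyme fragment complementation signal reports receptor beta-arrestin coupling in cells; 0% = agonist plus DMSO wells and 100% = wells without agonist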
EBI2 antag conf – confirmation of human EBI2 receptor antagonists; shares compounds with EBI2 antag; EBI2 beta-arrestin luminescence, 7a,25-OHC antagonism; inhibition, % at 5 µM; actives 29% (n = 2,400); AID 651997;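 active = inhibition of at least 50%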
EBI2 agonist – EBI2 agonism counter-screen | activation, % at 5 µM | shares compounds with EBI2 antag | EBI2-expressing cells, agonist mode, luminescence, 60 min; 0% vehicle, 100% 7α,25-dihydroxycholesterol control | 2,400 tested, under 10 active;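 active = activation of at least 50%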
bGal cs – beta-galactosidase inhibition counter-screen; purified beta-galactosidase, luminescent Galacton Star, 15 min; inhibition, % at 5 µM; AID 652176; shares compounds with EBI2 antag; actives 1% (n = 2,400);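 active = replicate-average signal at least 3 plate SD below neutral wells, shown as high inhibition, flagging enzyme-inhibiting false positives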;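 also: 0% = DMSO wells with enzyme and 100% = wells lacking enzyme; higher means stronger loss of beta-gal luminescence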
* hit, by the source's call; . = not tested or not shown. Hits are enriched below; roughly 1.5% of the tested compounds scored in any of these assays.

SMILES	APJ ag	APJ antagonist	CXCR6 inh	CCR6 antagonist	EBI2 antag	EBI2 antag conf	EBI2 agonist	bGal cs
Cc1ccc(S(=O)(=O)N(CC(=O)N2CCOCC2)c2ccc(C(C)C)cc2)cc1	-1	13	-5	11	-17	.	.	.
FCCCOc1ccc(/C=N/OCc2ccc(Cl)cc2)cc1	0	13	4	24	60*	23	1	3
Oc1csc(Cc2nc(-c3ccc(-c4ccccc4)cc3)cs2)n1	2	-17	4	-17	3	.	.	.
Cc1ccsc1C1Nc2ccc3ncccc3c2C2=C1C(=O)CC(C)(C)C2 (stereo unspecified)	0	-18	12	18	94*	76*	0	3
CCCOc1ccc(C(=O)N2CCN(c3ccc(NC(=O)CC)cc3Cl)CC2)cc1	1	0	-6	-2	70*	59*	0	3
O=C(COc1cccc(Cl)c1)N/N=C\c1cc2ccccc2nc1Cl	1	-6	-6	-2	53*	42	-1	-10
COC(=O)[C@@]1(Cc2ccc(OC)cc2)[C@H]2c3cc(C(=O)N4CCCC4)n(CCc4c[nH]c5ccccc45)c3C[C@H]2CN1C(=O)c1ccccc1	.	.	3	.	38	.	.	.
O=C(/C=C/c1ccccc1)NNC(=O)c1cccc(Cl)c1	-2	6	-11	10	1	.	.	.
CCC1CCCCN1CCCNC(=O)C1CCCN(S(=O)(=O)N2CC(C)CC(C)C2)C1 (stereo unspecified)	2	-21	-10	3	-6	.	.	.
CCOc1ccc(Br)cc1S(=O)(=O)NC1=NCCCCC1	-2	4	4	1	-8	.	.	.
O=C1CC(N2CCN(S(=O)(=O)c3ccc([N+](=O)[O-])cc3)CC2)C(=O)N1c1ccccc1F (stereo unspecified)	13	-11	-25	-10	-18	.	.	.
CCN1/C(=C\c2ccc3cc(C)ccc3[n+]2CC)Sc2cc(C)c(C)cc21	.	.	8	8	-4	.	.	.
CCN1C(=O)/C(=C\c2nc3ccccc3c(=O)n2CC)c2ccccc21	4	0	-6	11	28	.	.	.
Clc1ccc(-c2csc3ncnc(N4CCc5ccccc5C4)c23)cc1	-3	11	-2	1	44*	24	-2	-9
COc1ccc(-n2c(Cc3cccn3C)nnc2SCC(=O)NCCc2ccccc2)cc1	-1	6	6	12	44*	36	-1	4
COc1ccc(NC(=O)N2CCCC(c3nc(-c4ccc(OC)cc4)no3)C2)cc1 (stereo unspecified)	-1	-5	4	11	58*	30	1	2
CCOc1ccc(CNC(=O)C(=O)c2cn(CC(=O)N3CCOCC3)c3ccccc23)cc1OC	-5	17	-5	9	-11	.	.	.
CCOC(=O)C1=C(C)N=c2s/c(=C/c3ccco3)c(=O)n2C1c1cccc(OC)c1 (stereo unspecified)	-3	-19	.	37	.	.	.	.
CCCCN1CC(N2CCN(Cc3ccccc3)CC2)CS1(=O)=O (stereo unspecified)	.	.	-7	.	-7	.	.	.
Cc1cccc(S(=O)(=O)c2c(N)n(/N=C/c3ccco3)c3nc4ccccc4nc23)c1	1	-33	5	7	59*	68*	0	4
CS(=O)(=O)N1CCCC(C(=O)NCCc2ccc(Cl)cc2)C1 (stereo unspecified)	-2	10	4	14	7	.	.	.
COc1ccc([C@H]2CC(=O)C=C(c3ccc4cc[nH]c4c3)C2)cc1	-1	6	-3	18	49*	36	0	6
COc1ccc(-c2ccc(C(=O)Nc3cccc(C(F)(F)F)c3)c3occc23)c(C)c1	.	.	4	.	43*	9	-2	-12
O=C1CCN(Cc2ccccc2)C=C1c1ccc(Cl)cc1	1	0	5	11	66*	58*	-1	-10
COc1cc(/C=C/C(=O)NC2CCCCC2)cc(OC)c1OC	-1	19	2	19	1	.	.	.
Cc1cc(C2=CC(=O)C[C@H](c3ccc(F)cc3)C2)ccc1F	.	.	-8	.	49*	27	0	6
